Assay outcomes (PubChem BioAssay)
This is a sample that favours compounds with a hit; in the whole collection about 4.7% have one here.
MC4R antagonist: blocks human MC4R cAMP signaling; P32245; MC4R-expressing cells, MTII-stimulated cAMP, LANCE TR-FRET; inhibition, % at 6.5 µM; actives 0.48% (n = 360,000); AID 540295;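 active = inhibition above its plate's cutoff, the mean of tested wells on that plate plus 3 SD, cut at about 29% in these data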;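 also: 0% = Melanotan II alone and 100% = Melanotan II plus saturating MCL0020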
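System: U2OS cells stably expressing human melanocortin 4 receptor (MC4R). Reagent: Melanotan II challenge after compound preincubation. Doses: 6.5 µM. Times: 30-min compound, 1-h challenge, 1-h detection, room temperature. Measured by: TR-FRET with Eu-cAMP and labeled anti-cAMP, 671 nm. Replicates: singlicate.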
AHR act: activates the human aryl hydrocarbon receptor | AID 2796 | actives 2.5% (n = 320,000) | activation, % at 5 µM | AHR-responsive luciferase reporter cells, luminescence; in the data active = activation above about 47%;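 also: 0% = vehicle wells and 100% = reference agonist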
Target sequence (P35869 whole entry, looked up): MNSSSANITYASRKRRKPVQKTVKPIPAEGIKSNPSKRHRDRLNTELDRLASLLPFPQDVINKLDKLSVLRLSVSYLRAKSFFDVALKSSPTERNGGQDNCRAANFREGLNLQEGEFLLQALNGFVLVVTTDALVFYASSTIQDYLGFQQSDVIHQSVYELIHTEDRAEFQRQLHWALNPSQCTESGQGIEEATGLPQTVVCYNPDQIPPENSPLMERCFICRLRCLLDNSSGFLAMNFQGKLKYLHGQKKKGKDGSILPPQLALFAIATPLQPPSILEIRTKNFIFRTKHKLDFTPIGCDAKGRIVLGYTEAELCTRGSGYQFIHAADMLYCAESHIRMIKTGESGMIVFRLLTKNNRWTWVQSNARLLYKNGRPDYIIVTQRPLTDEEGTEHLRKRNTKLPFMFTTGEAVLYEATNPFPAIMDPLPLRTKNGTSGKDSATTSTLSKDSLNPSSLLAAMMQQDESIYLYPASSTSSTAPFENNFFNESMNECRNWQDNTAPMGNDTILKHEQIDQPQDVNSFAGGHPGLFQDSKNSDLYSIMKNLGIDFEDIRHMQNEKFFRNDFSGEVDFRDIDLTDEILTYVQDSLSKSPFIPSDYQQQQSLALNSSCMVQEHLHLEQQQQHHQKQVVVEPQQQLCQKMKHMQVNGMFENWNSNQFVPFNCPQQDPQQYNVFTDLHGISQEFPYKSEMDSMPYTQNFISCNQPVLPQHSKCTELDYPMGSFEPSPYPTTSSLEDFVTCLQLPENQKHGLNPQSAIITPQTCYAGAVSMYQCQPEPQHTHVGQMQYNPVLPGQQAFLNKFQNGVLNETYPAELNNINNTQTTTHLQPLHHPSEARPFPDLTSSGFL
m5-HT2A agonist: mouse HTR2A agonism via beta-arrestin recruitment | actives 0.66% (n = 360,000) | CHO-K1 mHTR2A beta-arrestin complementation, luminescence; percent of 30 µM serotonin response | activation, % at 7.6 µM | P35363 | AID 624169;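 active = activation above a run cutoff, the mean activation of all tested compounds plus 3 SD, cut at about 14% in these data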;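 also: 0% = plate median of compound wells and 100% = 30 µM serotonin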
GAA850 FXN act: frataxin GAA850 promoter activation. activation, % at 6 µM. HEK293 lucGAA850 FXN promoter luciferase reporter, 24 h; percent of 10 µM SAHA response. actives 0.56% (n = 360,000);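 active = activation above the average of all compounds screened plus 3 SD, cutoff fixed separately per campaign, cut at about 7.5% in these data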;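 also: 0% = DMSO wells and 100% = 10 µM SAHA wells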
MC4R ag barr: activates human MC4R beta-arrestin recruitment | P32245 | U2OS MC4R beta-arrestin complementation, luminescence; percent of melanotan II response, DMSO zero | activation, % at 8.9 µM | actives 0.98% (n = 360,000);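 active = activation above a per-plate cutoff, the mean activation of sample wells on that plate plus 3 SD, cut at about 8% in these data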
GAA30 FXN cntr: GAA30 FXN promoter activation counter-screen. shares compounds with GAA850 FXN act. HEK293 lucGAA30 FXN promoter luciferase, 24 h; DMSO = 0%, 5 µM ipriflavone = 100%. activation, % at 6 µM. actives 66% (n = 1,900);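 active = mean activation above the mean of solvent-only control wells plus 3 SD, cut at about 22% in these data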;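 also: counterscreen of GAA850 promoter hits where activity marks nonselective or luminescence artifacts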
FXN GAA850 conf: GAA850 FXN promoter activation confirmation; shares compounds with GAA850 FXN act; HEK293 lucGAA850 FXN promoter luciferase reporter, 24 h; 100% = activation by SAHA; activation, % at 6 µM; actives 86% (n = 1,900); AID 588351;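 active = mean activation above a set limit taken from the primary screen, cut at about 8% in these data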;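 also: 0% = DMSO wells and 100% = 10 µM SAHA wells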
Starred values were filed as active, the others as inactive.

How did CN1C[C@@H]2[C@@H]3C(=O)N(C)C(=O)[C@@H]3[C@](Cc3ccccc3)(C1=O)N2C(=O)c1ccc(F)cc1 do in these assays?
MC4R antagonist: -4; m5-HT2A agonist: 7; GAA850 FXN act: 1; MC4R ag barr: 0

How did CC1(C)CC(Cc2ccc(C(F)(F)F)cn2)N(C(=O)OC(C)(C)C)C1 (stereo not drawn) do in these assays?
m5-HT2A agonist: 6

What do the screens show for `CC(NC(=O)CSC(=S)N(C)C)C12CC3CC(CC(C3)C1)C2` (stereo not drawn)?
MC4R antagonist: 0; m5-HT2A agonist: 7; GAA850 FXN act: 9.4*; MC4R ag barr: -2; GAA30 FXN cntr: 31*; FXN GAA850 conf: 14*

Results for O=C(CSc1nnc(-c2n[nH]c3ccccc23)n1-c1ccccc1)Nc1cccc(Cl)c1 ?
MC4R antagonist: 10; AHR act: 2; m5-HT2A agonist: -5; GAA850 FXN act: 7; MC4R ag barr: 8

How did Cn1c(=O)c2c(nc(SCCN3CCOCC3)n2Cc2ccc(F)cc2)n(C)c1=O do in these assays?
MC4R antagonist: -2; AHR act: 4; m5-HT2A agonist: -2; GAA850 FXN act: 9.0*; MC4R ag barr: -1; GAA30 FXN cntr: 99*; FXN GAA850 conf: 36*

How did COc1ccc(NC(=O)c2c[nH]c(=O)n(-c3ccc(C)c(C)c3)c2=O)cc1OC do in these assays?
MC4R antagonist: -4; AHR act: 13; m5-HT2A agonist: -2; GAA850 FXN act: -3; MC4R ag barr: 1

How did Cc1nn2c3ccccc3nc2c2ccccc12 do in these assays?
MC4R antagonist: -13; AHR act: 59*; m5-HT2A agonist: -1; GAA850 FXN act: 11*; MC4R ag barr: -2; GAA30 FXN cntr: 75*; FXN GAA850 conf: 31*

What do the screens show for `CC(C)Cc1nnc(NC(=O)c2cc3c(s2)CCC3)s1`?
MC4R antagonist: 2; AHR act: 25; m5-HT2A agonist: 0; GAA850 FXN act: 8.2*; MC4R ag barr: 0; GAA30 FXN cntr: 95*; FXN GAA850 conf: 29*

What do the screens show for `Cc1ccsc1/C=N/Nc1ncnc2nc[nH]c12`?
MC4R antagonist: -37; AHR act: 21; m5-HT2A agonist: -3; GAA850 FXN act: 13*; MC4R ag barr: -2; GAA30 FXN cntr: 129*; FXN GAA850 conf: 48*

What do the screens show for `CN(CC(=O)NCc1ccco1)S(=O)(=O)c1ccc(F)cc1`?
MC4R antagonist: 3; AHR act: 3; m5-HT2A agonist: -1; GAA850 FXN act: -2; MC4R ag barr: 1

How did NC(=O)C1CCCN(CC(=O)Nc2cc(S(=O)(=O)N3CCOCC3)ccc2N2CCCC2)C1 (stereo not drawn) do in these assays?
MC4R antagonist: 9; AHR act: 1; m5-HT2A agonist: 1; GAA850 FXN act: 1; MC4R ag barr: 0

Results for Fc1cccc(F)c1/C=C/c1ccc2ccccc2n1 ?
MC4R antagonist: -1; AHR act: 48*; m5-HT2A agonist: 1; GAA850 FXN act: 8.0*; MC4R ag barr: 0; GAA30 FXN cntr: 108*; FXN GAA850 conf: 34*

Results for O=C(N/N=C/c1ccccn1)c1ccc(Br)cc1 ?
MC4R antagonist: 17; AHR act: 13; m5-HT2A agonist: -1; GAA850 FXN act: 23*; MC4R ag barr: -5; GAA30 FXN cntr: -105; FXN GAA850 conf: -31

Results for CCn1c2ccccc2c2cc(NC(=O)CSc3nnc(-c4ccccc4OC)n3N)ccc21 ?
MC4R antagonist: 5; AHR act: 57*; m5-HT2A agonist: 3; GAA850 FXN act: 8.4*; MC4R ag barr: -1; GAA30 FXN cntr: 19; FXN GAA850 conf: 7

How did Cn1nc(C(C)(C)C)cc1C(=O)N1CCCCC1c1cc(C(=O)Nc2ccccc2)no1 (stereo not drawn) do in these assays?
MC4R antagonist: -3; m5-HT2A agonist: -3; GAA850 FXN act: -1; MC4R ag barr: -1

How did O=C(c1ccc2c(c1)OCO2)[C@@H]1[C@@H]2C(=O)N(C3CCCCC3)C(=O)[C@@H]2C2c3ccccc3C=CN21 (stereo partly drawn) do in these assays?
MC4R antagonist: 21; m5-HT2A agonist: 2; GAA850 FXN act: -1; MC4R ag barr: 1

Results for Cc1cccc(NC(=O)NC2CCCCCCC2)c1 ?
MC4R antagonist: 11; m5-HT2A agonist: -9; GAA850 FXN act: 7.6*; MC4R ag barr: -1; GAA30 FXN cntr: 102*; FXN GAA850 conf: 36*

How did Cc1cc(OC(C)C(=O)N(Cc2ccco2)C2CCS(=O)(=O)C2)ccc1Cl (stereo not drawn) do in these assays?
MC4R antagonist: 3; AHR act: 0; m5-HT2A agonist: 3; GAA850 FXN act: 12*; MC4R ag barr: 0; GAA30 FXN cntr: 9; FXN GAA850 conf: 5

Results for Cc1nn2c(-c3ccccc3)nnc2c2ccccc12 ?
MC4R antagonist: -2; AHR act: 37; m5-HT2A agonist: 5; GAA850 FXN act: 6; MC4R ag barr: 0

How did Cc1cccc(C)c1-n1nnnc1C1c2ccccc2C(=O)N1CCc1ccc(O)cc1 (stereo not drawn) do in these assays?
m5-HT2A agonist: 0

How did OCC[C@@H]1C[C@H](O)[C@@H](O)[C@]2(OCCc3cc(C(F)(F)F)ccc32)O1 do in these assays?
MC4R antagonist: -2; m5-HT2A agonist: -2; GAA850 FXN act: -3; MC4R ag barr: 1

Results for Cc1cccc(NC(=O)CN2C(=O)C3CC=CCC3C2=O)c1C (stereo not drawn) ?
MC4R antagonist: 11; m5-HT2A agonist: 4; GAA850 FXN act: 0; MC4R ag barr: -1

How did O=C(Nc1ccccc1C(=O)NC(Cc1ccccc1)C(=O)NC1CCCCC1)c1ccccc1 (stereo not drawn) do in these assays?
MC4R antagonist: 18; AHR act: -2; m5-HT2A agonist: -1; GAA850 FXN act: 7.7*; MC4R ag barr: -2; GAA30 FXN cntr: 15; FXN GAA850 conf: 6

Results for CCCCN1C(=O)/C(=C/C=C2/CC(C)(C)CN2C)SC1=S ?
MC4R antagonist: 0; AHR act: 37; m5-HT2A agonist: 3; GAA850 FXN act: 8.6*; MC4R ag barr: -2; GAA30 FXN cntr: 95*; FXN GAA850 conf: 33*

Results for Cc1cc(C)c(S(=O)(=O)N2CCOC2CNC(=O)C(=O)NCCN2CCOCC2)c(C)c1 (stereo not drawn) ?
MC4R antagonist: 3; AHR act: 10; m5-HT2A agonist: -1; GAA850 FXN act: 0; MC4R ag barr: 0

Results for COc1ccc(N2CCN(C(=O)c3c(Cl)cnn3C)CC2)cc1 ?
MC4R antagonist: 6; AHR act: 7; m5-HT2A agonist: -4; GAA850 FXN act: 2; MC4R ag barr: 1
